From ChEMBL document CHEMBL2406982, “Structure-activity relationships of new cyanothiophene inhibitors of the essential peptidoglycan biosynthesis enzyme MurF” (Eur J Med Chem, 2013)
≈ marks a conversion by molar mass, not a printed value. Calls of active or inactive are those of the source. The rule behind the calls is not given here.

Columns and labels:
Staphylococcus aureus [1] = assay: Inhibition of Staphylococcus aureus MurF using D-Ala-D-Ala/UMtri-L-Lys as substrate assessed as residual activity at 100 uM after 15 mins by Malachite green method
Procedure, shortened: (§1)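 S. aureus MurF, purified, assayed in 50 mM Hepes pH 8.0 with 20 mM MgCl2 and 0.005% Triton X-114, with D-Ala-D-Ala, UMtri-L-Lys and ATP. Compound was in DMSO (5% v/v final). After 15 min at 37 °C, Biomol reagent was added and A650 was read 5 min later. Duplicates were run. Residual activity was relative to 5% DMSO controls. IC50 was read as 50% residual activity across seven concentrations.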

Escherichia coli [2] = assay: Inhibition of Escherichia coli MurF using D-Ala-D-Ala/UMtri-mDAP as substrate assessed as residual activity at 100 uM after 15 mins by Malachite green method
Procedure, shortened: (§2)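 Purified E. coli MurF in 50 mM Hepes pH 8.0, 50 mM MgCl2, 0.005% Triton X-114, with D-Ala-D-Ala, UMtri-mDAP and ATP. Compound was added in DMSO (final 5% v/v). Mixtures were incubated 15 min at 37 °C, quenched with Biomol reagent, and absorbance was read at 650 nm after 5 min. Runs were in duplicate. Residual activity was taken versus DMSO-only controls. IC50 came from residual activity at seven concentrations.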

Staphylococcus aureus [3] = assay: Antimicrobial activity against Staphylococcus aureus SH1000 by broth microdilution method; format: functional, organism-based
Procedure, shortened: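 MIC by broth microdilution in Mueller-Hinton broth following CLSI guidelines.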

[4] = Inhibition of Streptococcus pneumoniae MurF using D-Ala-D-Ala/UMtri-L-Lys as substrate after 15 mins by Malachite green method
Procedure, shortened: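 Purified S. pneumoniae MurF in 50 mM Hepes pH 8.0, 50 mM MgCl2, 0.005% Triton X-114, with D-Ala-D-Ala, UMtri-L-Lys and ATP. Compound was added in DMSO (5% v/v final). Reactions ran 15 min at 37 °C, were stopped with Biomol malachite green reagent, and A650 was measured after 5 min. Runs were in duplicate. Residual activity was versus DMSO controls. IC50 was from seven concentrations.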

Streptococcus pneumoniae = assay: Antimicrobial activity against Streptococcus pneumoniae R6 by broth microdilution method; format: functional
Procedure, shortened: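 MIC by CLSI broth microdilution in Mueller-Hinton broth supplemented with 5% (v/v) lysed horse blood.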

Escherichia coli [5] = assay: Antimicrobial activity against Escherichia coli 1411 by broth microdilution method; format: functional, organism-based
Procedure, shortened: (§3)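 Broth microdilution MIC per CLSI guidelines in Mueller-Hinton broth. E. coli 1411 and AB734 were also tested with added polymyxin B nonapeptide to permeabilise the outer membrane.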

Escherichia coli [6] = assay: Antimicrobial activity against Escherichia coli AB734 by broth microdilution method; format: functional, organism-based; procedure, shortened: as §3
[7] = Inhibition of Escherichia coli MurF using D-Ala-D-Ala/UMtri-mDAP as substrate after 15 mins by Malachite green method; procedure, shortened: as §2
[8] = Inhibition of Staphylococcus aureus MurF using D-Ala-D-Ala/UMtri-L-Lys as substrate after 15 mins by Malachite green method; procedure, shortened: as §1

SMILES | Activity (Staphylococcus aureus [1]) [%] | Activity (Escherichia coli [2]) [%] | Activity (Staphylococcus aureus [3]) | IC50 [4] [µM] | MIC (Streptococcus pneumoniae) [µg/mL] | Activity (Escherichia coli [5]) | Activity (Escherichia coli [6]) | IC50 [7] [µM] | IC50 [8] [µM]
CC(=O)Oc1ccc(C2CCc3c(sc(NC(=O)c4cc(S(=O)(=O)N5CCOCC5)c(Cl)cc4Cl)c3C#N)C2)cc1 (stereo unspecified) | 103 | 91 | inactive | 0.12 | > 128 | inactive | inactive |  | 
CC(=O)Oc1ccc(CN2CCc3c(sc(NC(=O)c4cc(S(=O)(=O)N5CCOCC5)c(Cl)cc4Cl)c3C#N)C2)cc1OC(C)=O |  |  | inactive | 3.03 | > 128 | inactive | inactive | 88 | 89
N#Cc1c(NC(=O)c2cc(S(=O)(=O)N3CCOCC3)c(Cl)cc2Cl)sc2c1CCN(Cc1cccc(O)c1)C2 |  |  | inactive | 0.42 | 16 (≈ 26.3 µM) | inactive | inactive | 81 | 91
N#Cc1c(NC(=O)c2cc(S(=O)(=O)N3CCOCC3)c(Cl)cc2Cl)sc2c1CCN(Cc1ccc(-c3nnn[nH]3)cc1)C2 |  |  | inactive | 0.3 | > 128 | inactive | inactive | 55 | 120
N#Cc1c(NC(=O)c2cc(S(=O)(=O)N3CCOCC3)c(Cl)cc2Cl)sc2c1CCN(Cc1ccc3c(c1)OCO3)C2 |  |  | inactive | 0.99 | > 128 | inactive | inactive | 73 | 109
COc1ccc(CN2CCc3c(sc(NC(=O)c4cc(S(=O)(=O)N5CCOCC5)c(Cl)cc4Cl)c3C#N)C2)cc1O |  |  | inactive | 0.6 | > 128 | inactive | inactive | 77 | 115
COc1ccc(CN2CCc3c(sc(NC(=O)c4cc(S(=O)(=O)N5CCOCC5)c(Cl)cc4Cl)c3C#N)C2)cc1OC |  |  | inactive | 10.4 | > 128 | inactive | inactive | 37 | 66.5
N#Cc1c(NC(=O)c2cc(S(=O)(=O)N3CCOCC3)c(Cl)cc2Cl)sc2c1CCN(Cc1cc(O)ccc1O)C2 | 79 | 81 | inactive | 2.75 | 32 (≈ 51.3 µM) | inactive | inactive |  | 
N#Cc1c(NC(=O)c2cc(S(=O)(=O)N3CCOCC3)c(Cl)cc2Cl)sc2c1CCN(CC1CCCCC1)C2 | 64 | 63 | inactive | 0.46 | > 128 | inactive | inactive |  | 
COc1ccc(C2CCc3c(sc(NC(=O)c4cc(S(=O)(=O)N5CCOCC5)c(Cl)cc4Cl)c3C#N)C2)cc1 (stereo unspecified) | 85 | 90 | inactive | 0.17 | > 128 | inactive | inactive |  | 
N#Cc1c(NC(=O)c2cc(S(=O)(=O)N3CCC(=O)CC3)c(Cl)cc2Cl)sc2c1CCCC2 | 103 | 102 | inactive | 3.37 | > 128 | inactive | inactive |  | 
COC(=O)c1ccc(CN2CCc3c(sc(NC(=O)c4cc(S(=O)(=O)N5CCOCC5)c(Cl)cc4Cl)c3C#N)C2)cc1 |  |  | inactive | 0.72 | > 128 | inactive | inactive | 59 | 88
COc1ccc(CN2CCc3c(sc(NC(=O)c4cc(S(=O)(=O)N5CCOCC5)c(Cl)cc4Cl)c3C#N)C2)cc1 |  |  | inactive | 0.6 | > 128 | inactive | inactive | 82 | 95
N#Cc1c(NC(=O)c2cc(S(=O)(=O)N3CCOCC3)c(Cl)cc2Cl)sc2c1CCN(CCC1CCNCC1)C2.O=C(O)C(F)(F)F | 84 | 93 | inactive | 0.6 | > 128 | inactive | inactive |  | 
COc1cc(CN2CCc3c(sc(NC(=O)c4cc(S(=O)(=O)N5CCOCC5)c(Cl)cc4Cl)c3C#N)C2)ccc1O | 64 |  | inactive | 4.15 | > 128 | inactive | inactive | 98 | 
N#Cc1c(NC(=O)c2cc(S(=O)(=O)N3CCCC(C(=O)O)C3)c(Cl)cc2Cl)sc2c1CCCC2 (stereo unspecified) | 102 | 100 | inactive | 50 | > 128 | inactive | inactive |  | 
CCOC(=O)C1CCCN(S(=O)(=O)c2cc(C(=O)Nc3sc4c(c3C#N)CCCC4)c(Cl)cc2Cl)C1 (stereo unspecified) | 93 | 94 | inactive | 131 |  | inactive | inactive |  | 
N#Cc1c(NC(=O)c2cc(S(=O)(=O)N3CCOCC3)c(Cl)cc2Cl)sc2c1CCN(Cc1ccc([N+](=O)[O-])cc1)C2 |  |  | inactive | 1.09 | 128 (≈ 201 µM) | inactive | inactive | 101 | 94
Cl.N#Cc1c(NC(=O)c2cc(S(=O)(=O)N3CCOCC3)c(Cl)cc2Cl)sc2c1CCNC2 | 81 | 94 | inactive | 47 | 128 | inactive | inactive |  | 
CC1CCCCN1S(=O)(=O)c1cc(C(=O)Nc2sc3c(c2C#N)CCCC3)c(Cl)cc1Cl (stereo unspecified) | 103 | 107 | inactive | 3.75 | > 128 | inactive | inactive |  | 
N#Cc1c(NC(=O)c2cc(S(=O)(=O)N3CCOCC3)c(Cl)cc2Cl)sc2c1CCN(Cc1ccc(O)cc1)C2 | 84 | 68 | inactive | 0.18 | > 128 | inactive | inactive |  | 
N#Cc1c(NC(=O)c2cc(S(=O)(=O)N3CCC(O)CC3)c(Cl)cc2Cl)sc2c1CCCC2 | 101 | 104 | inactive | 10.5 | 64 (≈ 124 µM) | inactive | inactive |  | 
N#Cc1c(NC(=O)c2cc(S(=O)(=O)N3CCOCC3)c(Cl)cc2Cl)sc2c1CCN(Cc1ccc(O)c(O)c1)C2 | 64 | 78 | inactive | 0.43 | > 128 | inactive | inactive |  | 
CC(C)(C)OC(=O)N1CCc2c(sc(NC(=O)c3cc(S(=O)(=O)N4CCOCC4)c(Cl)cc3Cl)c2C#N)C1 | 78 | 88 | inactive | 19 | 128 (≈ 213 µM) | inactive | inactive |  | 
CC(C)(C)OC(=O)N1CCC(CCN2CCc3c(sc(NC(=O)c4cc(S(=O)(=O)N5CCOCC5)c(Cl)cc4Cl)c3C#N)C2)CC1 |  |  | inactive |  |  | inactive | inactive |  | 
N#Cc1ccc(CN2CCc3c(sc(NC(=O)c4cc(S(=O)(=O)N5CCOCC5)c(Cl)cc4Cl)c3C#N)C2)c(F)c1 |  | 58 | inactive | 1.92 | > 128 | inactive | inactive |  | 92
N#Cc1c(NC(=O)c2cc(S(=O)(=O)N3CCC(C(=O)O)CC3)c(Cl)cc2Cl)sc2c1CCCC2 | 96 | 102 | inactive | 17.9 | 64 (≈ 118 µM) | inactive | inactive |  | 
N#Cc1c(NC(=O)c2cc(S(=O)(=O)N3CCOCC3)c(Cl)cc2Cl)sc2c1CCN(C(=O)c1ccccc1)C2 | 107 | 93 | inactive | 27 | > 128 | inactive | inactive |  | 
